The values below come from article PMC3882305 (The Pediatric Infectious Disease Journal, 2013).

Like-named read-outs stand apart in the source and are kept apart here.

Series [1] concerns HIV-1. The following applies: ITT (missing = failure), cited from earlier work.
Series [2] has as its system HIV. The conditions noted are these: mostly PI-experienced, aged 6 to 17 years; time to loss of virologic response; cited from earlier work.
The subject of series [3] is HIV. The following applies: once-daily, cited from earlier work.
For series [4], the system named is CD4+ cell. Kind of series: CD4+ cell response. It counts as in vivo, HIV-1–infected children. The conditions noted are these: week 48; for median CD4+ cell count change from baseline / median percentage CD4+ cell count change from baseline: whole treatment group. In a few lines:
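Lymphocyte subsets were monitored every 4–12 weeks in children given twice-daily FPV ± RTV with an NRTI background, with visits at weeks 2, 4, 8, 12, 16, 24, 36 and 48. CD4+ cell count and CD4+ percentage at week 48 were expressed as change from baseline and summarized as medians.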

Series [5] can be described thus: Steady-state plasma APV/RTV/FPV pharmacokinetics in HIV-1-infected children. It counts as in vivo. In a few lines: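 Dosing used FPV 50 mg/mL oral suspension or 700 mg tablets (≥39 kg), with RTV 80 mg/mL solution or 100 mg capsules (≥33 kg). At week 2, intensive sampling was taken at 0, 1, 2, 4, 6, 8 and 12 h postdose, plus predose samples every 4–12 weeks. Noncompartmental AUC(0–τ), Cmax, Cτ and CL/F were calculated; actual dose had to be within 10% of nominal. Log-transformed mixed-effect ANOVA gave geometric LS mean ratios (90% CI) versus historical healthy adults on FPV 1400 mg BID (n=190) or FPV/RTV 700/100 mg BID (n=159).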

For series [6] the following is noted: study APV20003, cited from earlier work.
In series [7] the test system is HIV-1. Kind of series: Antiviral response: plasma HIV-1 RNA <400 copies/mL, ITT. It counts as in vivo, HIV-1–infected children. Summed up: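 Children aged 2–18 years received twice-daily FPV ± RTV plus 2 or 3 active NRTIs, with plasma HIV-1 RNA measured every 4–12 weeks. The ITT (exposed) population was all subjects with ≥1 documented dose. In the snapshot analysis, response at each visit was taken from the last HIV-1 RNA within the visit window. Missing data counted as nonresponse, as did switching or adding background ART, unless toxicity-driven before week 2.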

A short description of series [8]: Safety: adverse events, laboratory abnormalities, growth. It is filed as in vivo, HIV-1–infected children. The following applies: for subjects with at least 1 drug-related AE: 2- to <6-year olds (FPV/RTV 2/19; FPV 12/20); for change in median height and weight Z scores: week 48; for subjects with an AE leading to permanent discontinuation of study drug and withdrawal from the study: whole treatment group; for subjects reporting AEs: whole treatment group (FPV 19/20; FPV/RTV 83/89); for subjects with at least 1 drug-related grade 2–4 AE: whole treatment group (FPV/RTV 10/89; FPV 2/20). Summed up: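 AEs, growth parameters, hematology and clinical chemistry including a lipid panel were assessed every 4–12 weeks, with follow-up 4 weeks after withdrawal. Severity was graded by the DAIDS Toxicity Table (2004). All study drug was stopped for grade 3/4 AE or toxicity unless clearly unrelated.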

The mark [9] stands for this setting: 2- to <6-year olds (FPV 10/20, all grade 1; FPV/RTV 1/19, grade 2).

Regarding lopinavir (LPV)/RTV [LPV/RTV], the “subjects with HIV-1 RNA <400 copies/mL after 48 weeks” value in series [1] (ART-naïve) is recorded as 88%; in series [1] (PI-experienced/NRTI-experienced), 58%; in series [1] (PI-naïve/NRTI-experienced), 84%.
With `CC(C)CN(C[C@@H](O)[C@H](Cc1ccccc1)NC(=O)O[C@H]1CO[C@H]2OCC[C@H]21)S(=O)(=O)c1ccc(N)cc1` [RTV-boosted darunavir, darunavir], in series [2], the “children achieving a viral load of <400 copies/mL at week 48” value is listed as 59%.
With `COC(=O)N[C@H](C(=O)N[C@@H](Cc1ccccc1)[C@@H](O)CN(Cc1ccc(-c2ccccn2)cc1)NC(=O)[C@@H](NC(=O)OC)C(C)(C)C)C(C)(C)C` [RTV-boosted atazanavir, atazanavir], the results for the “response rate for HIV RNA <400 copies/mL at week 48” value in series [3] (ART-experienced 6- to <18-year olds (8/25)) and in series [3] (ART-naïve 6- to <18-year olds (14/16)) were 32% and 88%, respectively.
Turning to `CC(C)CN(C[C@@H](OP(=O)(O)O)[C@H](Cc1ccccc1)NC(=O)O[C@H]1CCOC1)S(=O)(=O)c1ccc(N)cc1` [FPV, Fosamprenavir], in series [4], the “median CD4+ cell count change from baseline” value is 340 cells/mm^3 and the “median percentage CD4+ cell count change from baseline” value is given as 8%. Also, the “plasma amprenavir exposures compared with 1400 mg twice-daily in adults” value in series [5] (30 mg/kg twice-daily, 2- to <6-year olds) was “higher”. The “samples with undetectable plasma FPV prodrug concentrations” value in series [5] (plasma) turned out to be 98%. The “APV exposures compared with adults receiving FPV/RTV 1400/200 mg QD” value in series [6] (6- to 18-year-old children, 30/6 mg/kg QD) is “comparable”. The “subjects with HIV-1 RNA <400 copies/mL at week 48” value (“subjects … at week 48” for short) in series [7] (FPV treatment group (PI-naïve, 2 to <6 yr), snapshot analysis) is 60%. Besides, in series [8] (setting [9]), the “incidence of drug-related vomiting” value came to 50%. In addition, in series [8], the “subjects with at least 1 drug-related AE” value worked out at 60%; the “change in median height and weight Z scores” value was “Small increases”; the “subjects with an AE leading to permanent discontinuation of study drug and withdrawal from the study” value is “none”; the “subjects reporting AEs” value came out at 95%. Further, the “subjects with at least 1 drug-related grade 2–4 AE” value in series [8] is 10%. For the same compound, the “grade 3/4 hypertriglyceridemia, raised total cholesterol or raised low density lipoprotein cholesterol” value in series [8] (FPV group) is recorded as “no grade 3/4 reports”.
Regarding `CC(C)c1nc(CN(C)C(=O)N[C@H](C(=O)N[C@@H](Cc2ccccc2)C[C@H](O)[C@H](Cc2ccccc2)NC(=O)OCc2cncs2)C(C)C)cs1` [RTV, ritonavir], the “plasma RTV Cτ” value in series [5] (RTV 3 mg/kg BID in combination with FPV, across the age groups) is listed as “higher”.
Take fosamprenavir/ritonavir [FPV/RTV]: the “median CD4+ cell count change” value in series [4] (2- to <6-year olds) is 174 cells/mm^3; in series [4] (6- to <12-year olds) it was 210 cells/mm^3; in series [4] (12- to 18-year olds), 140 cells/mm^3. Also, the “percentage CD4+ cell count change” value worked out at 10% in series [4] (2- to <6-year olds), 7% in series [4] (6- to <12-year olds) and 7% in series [4] (12- to 18-year olds). Also, in series [4], the “median CD4+ cell count change from baseline” value is given as 190 cells/mm^3. The “median percentage CD4+ cell count change from baseline” value in series [4] turned out to be 8%. Besides, the “APV AUC(0–τ) and Cmax compared with adults receiving FPV/RTV 700/100 mg BID” value in series [5] (FPV/RTV 15/3 mg/kg BID, 6- to <12-year olds and 12- to 18-year olds) is “lower”. Moreover, in series [5] (FPV/RTV 23/3 mg/kg BID, 2- to <6-year olds), the “higher plasma APV AUC(0–τ), Cmax and Cτ values than historical adults receiving FPV/RTV 700/100 mg BID” value is “approximately 50%”. Moreover, the “plasma APV exposures compared with the historical adult population” value in series [5] (FPV/RTV 700/100 mg BID, 12- to 18-year-old subjects ≥39 kg) was “similar”. The “lower APV exposure than adults receiving FPV/RTV 1400/200 mg QD” value in series [6] (2- to <6-year-old children, FPV/RTV 30/6 mg/kg QD) is recorded as ~ 28%. In addition, the “subjects … at week 48” value is reported as 74% in series [7] (2- to <6-year olds (14/19)); 53% in series [7] (6- to <12-year-old (16/30)); 63% in series [7] (12- to 18-year-old (25/40)); 83% in series [7] (ART-naïve subjects, snapshot analysis); 48% in series [7] (PI-experienced subjects, snapshot analysis); 65% in series [7] (PI-naïve/NRTI-experienced subjects, snapshot analysis). For the same compound, the “subjects … at week 48” value in series [7] (range across age groups, intent-to-treat [exposed], snapshot analysis) is listed as 53–74%. The “incidence of drug-related vomiting” value in series [8] (setting [9]) is 5%; in series [8] (6- to <12-year olds (9/30; 7 grade 1 and 2 grade 2)) it was 30%; in series [8] (12- to 18-year olds (3/40, all grade 1)), 8%. The “subjects with at least 1 drug-related AE” value in series [8] worked out at 11%. Further, the “subjects with drug-related AEs” value in series [8] (6- to <12-year olds (13/30)) came out at 43%; in series [8] (12- to 18-year olds (15/40)) it was 38%. The “AEs leading to permanent discontinuation of study drug” value came to 1 in series [8] (6- to <12-year olds (hypertriglyceridemia)); 2 in series [8] (12- to 18-year olds (adverse drug reaction and pyelonephritis)). In series [8] (FPV/RTV group), the “grade 3/4 hypertriglyceridemia” value is recorded as “no reports”. Besides, the “grade 2–4 diarrhea” value in series [8] (FPV/RTV group (2/89)) came to 2%. Also, the “grade 3 increases in total cholesterol” value in series [8] (FPV/RTV group (2 subjects)) was 5%. Also, the “grade 2–4 vomiting” value in series [8] (FPV/RTV group (3/89)) amounted to 3%. Moreover, the “grade 3 increases in low density lipoprotein cholesterol” value in series [8] (FPV/RTV group (4 subjects)) is given as 9%. The compound further had a drug-related nausea in series [8] (adolescent group (6/40)) of 15%. The compound further returned a drug-related diarrhea in series [8] (adolescent group (7/40)) of 18%. Also, the “change in median height and weight Z scores” value in series [8] is “Small increases”. The “subjects with an AE leading to permanent discontinuation of study drug and withdrawal from the study” value in series [8] was “Four”. Moreover, in series [8], the “subjects reporting AEs” value is 93%. The “subjects with at least 1 drug-related grade 2–4 AE” value in series [8] came to 11%.
